The target of data set [1] is T1, Prostaglandin E2 receptor EP1 subtype (Homo sapiens, UniProt P34995).
T1 sequence (P34995 whole entry): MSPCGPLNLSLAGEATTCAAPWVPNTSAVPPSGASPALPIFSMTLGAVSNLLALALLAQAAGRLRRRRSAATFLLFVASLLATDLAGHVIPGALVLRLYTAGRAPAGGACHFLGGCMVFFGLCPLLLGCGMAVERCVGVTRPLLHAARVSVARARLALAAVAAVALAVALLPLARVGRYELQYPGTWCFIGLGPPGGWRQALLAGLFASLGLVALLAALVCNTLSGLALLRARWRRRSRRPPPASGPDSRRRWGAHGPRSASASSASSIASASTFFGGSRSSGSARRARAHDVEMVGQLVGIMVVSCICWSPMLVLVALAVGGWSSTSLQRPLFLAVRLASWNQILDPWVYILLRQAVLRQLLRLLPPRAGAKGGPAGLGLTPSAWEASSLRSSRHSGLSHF
Briefly: Displacement of [3H]PGE2 from human EP1 receptor expressed in CHO cells. The format is cell-based. Summed up:
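Radioligand binding with [3H]-PGE2 in CHO cells overexpressing human EP1 receptor. Values are the mean of at least three experiments with standard deviations.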
(In general: Displacement assays read how much labelled ligand stays bound in the presence of the test substance.)

In the next data set the test system is Brain. Briefly: (§1) Drug level in brain of complete Freund's adjuvant-induced rat inflammatory pain model at 10 mg/kg, po administered after 23 hrs of adjuvant challenge measured after 1 hr. In kind it is ADME, organism-based. The arrangement: dose 10 mg/kg, route oral. Particulars: in vivo, 1 h. Summed up:
(§2)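 CFA rat study: oral doses of 1, 3 or 10 mg/kg given 23 h after intraplantar adjuvant, samples 1 h post-dose. Blood values are the mean from seven animals. Brain values are the mean from three animals.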

Data set [2] concerns Rattus norvegicus. The data set can be described thus: […] activity against complete Freund's adjuvant-induced inflammatory pain in rat assessed as reversal of hypersensitivity at 10 mg/kg, po administered 23 hrs post-adjuvant challenge measured after 1 hr. In kind it is functional. Summed up: (§3)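 Rats given adjuvant by intraplantar injection; oral dosing at 1, 3 and 10 mg/kg 23 h later. Hypersensitivity assessed by weight-bearing 1 h post-dose. ED50 derived across doses.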

The target of a further data set is Cytochrome P450 2D6 (Homo sapiens, UniProt P10635). The data set can be described thus: Inhibition of human CYP2D6. The format is ADME. Summed up:
(§4)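 Inhibition of metabolism of fluorometric substrates (Cypex protocol); IC50 values are the mean of three experiments ± standard deviation.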

Data set [3] has as its target T1, Prostaglandin E2 receptor EP1 subtype. Briefly: Antagonist activity at human recombinant EP1 receptor expressed in CHO cells assessed as inhibition of PGE2-mediated intracellular calcium mobilization by FLIPR method. In kind it is functional, cell-based. Summed up:
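CHO cells recombinantly overexpressing human EP1 receptor; antagonism measured as block of PGE2-mediated intracellular Ca2+ mobilization. Values are the mean of at least three experiments with standard deviations.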

The target of the next data set is T2, Cytochrome P450 1A2 (Homo sapiens, UniProt P05177).
T2 sequence (P05177 whole entry): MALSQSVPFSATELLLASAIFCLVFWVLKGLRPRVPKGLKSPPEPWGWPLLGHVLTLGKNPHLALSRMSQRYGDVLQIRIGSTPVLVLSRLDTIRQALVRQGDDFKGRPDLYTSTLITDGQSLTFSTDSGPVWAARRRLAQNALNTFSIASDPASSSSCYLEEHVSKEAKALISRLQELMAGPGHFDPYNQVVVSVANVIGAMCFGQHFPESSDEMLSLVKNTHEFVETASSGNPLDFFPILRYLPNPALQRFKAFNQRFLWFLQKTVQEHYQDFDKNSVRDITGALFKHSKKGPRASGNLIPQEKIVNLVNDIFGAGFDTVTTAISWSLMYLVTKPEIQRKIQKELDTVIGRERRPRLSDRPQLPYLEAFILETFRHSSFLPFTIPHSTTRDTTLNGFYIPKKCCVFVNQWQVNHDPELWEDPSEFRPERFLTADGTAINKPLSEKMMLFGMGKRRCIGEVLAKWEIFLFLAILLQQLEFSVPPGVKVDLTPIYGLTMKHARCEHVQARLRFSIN
Briefly: Inhibition of human CYP1A2. The format is ADME. In a few lines: as §4

A short description of data set [4]: Metabolic stability in human liver microsomes assessed as compound turnover after 30 mins. Particulars: read-out: Stability. In kind it is ADME, Microsome.
A short description of data set [5]: Metabolic stability in rat liver microsomes assessed as compound turnover after 30 mins. The format is ADME, Microsome. The settings on record: read-out: Stability. In general terms: Liver microsomes are a subcellular fraction often used to study metabolism.
The nature of data set [6]: Lipophilicity, log D at pH 7.4. In kind it is physicochemical. Particulars: buffer.
For another data set, the target named is Cytochrome P450 2C19 (Homo sapiens, UniProt P33261). The data set can be described thus: Inhibition of human CYP2C19. In kind it is ADME. Summed up: as §4
Sequence of Cytochrome P450 2C19 (P33261 whole entry): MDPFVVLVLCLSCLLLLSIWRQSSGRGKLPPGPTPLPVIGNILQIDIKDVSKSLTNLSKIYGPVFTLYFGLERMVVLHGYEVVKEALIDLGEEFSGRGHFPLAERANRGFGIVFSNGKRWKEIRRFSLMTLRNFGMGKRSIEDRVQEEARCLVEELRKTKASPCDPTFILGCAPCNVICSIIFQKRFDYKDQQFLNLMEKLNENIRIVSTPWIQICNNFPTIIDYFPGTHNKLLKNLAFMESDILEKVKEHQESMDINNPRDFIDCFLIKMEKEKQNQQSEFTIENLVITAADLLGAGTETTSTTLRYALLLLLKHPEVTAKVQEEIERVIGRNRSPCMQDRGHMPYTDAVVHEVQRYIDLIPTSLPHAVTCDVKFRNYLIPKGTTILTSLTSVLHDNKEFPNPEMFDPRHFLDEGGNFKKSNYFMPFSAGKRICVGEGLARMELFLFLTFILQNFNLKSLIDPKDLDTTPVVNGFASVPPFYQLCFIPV
The target in the next data set is Cytochrome P450 2C9 (Homo sapiens, UniProt P11712). Briefly: Inhibition of human CYP2C9. In kind it is ADME. In a few lines: as §4
Sequence of Cytochrome P450 2C9 (P11712 whole entry): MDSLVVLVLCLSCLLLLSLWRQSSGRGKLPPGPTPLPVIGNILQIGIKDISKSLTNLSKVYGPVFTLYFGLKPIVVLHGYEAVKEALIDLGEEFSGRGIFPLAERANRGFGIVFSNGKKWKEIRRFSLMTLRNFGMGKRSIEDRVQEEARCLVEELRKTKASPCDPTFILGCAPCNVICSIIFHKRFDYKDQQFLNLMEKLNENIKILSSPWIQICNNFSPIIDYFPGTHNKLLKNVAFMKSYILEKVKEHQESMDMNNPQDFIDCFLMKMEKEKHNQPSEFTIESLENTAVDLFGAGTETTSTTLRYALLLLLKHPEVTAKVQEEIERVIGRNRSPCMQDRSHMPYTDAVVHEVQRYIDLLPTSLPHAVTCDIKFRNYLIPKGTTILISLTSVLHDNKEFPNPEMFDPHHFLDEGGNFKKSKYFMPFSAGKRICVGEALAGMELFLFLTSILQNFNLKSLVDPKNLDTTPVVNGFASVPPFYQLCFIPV
The nature of data set [7]: Selectivity for human recombinant EP1 receptor over DP1.
The target in data set [8] is T3, Cytochrome P450 3A4 (Homo sapiens, UniProt P08684). Briefly: Inhibition of human CYP3A4 using DEF substrate. In kind it is ADME.
T3 sequence (P08684 whole entry): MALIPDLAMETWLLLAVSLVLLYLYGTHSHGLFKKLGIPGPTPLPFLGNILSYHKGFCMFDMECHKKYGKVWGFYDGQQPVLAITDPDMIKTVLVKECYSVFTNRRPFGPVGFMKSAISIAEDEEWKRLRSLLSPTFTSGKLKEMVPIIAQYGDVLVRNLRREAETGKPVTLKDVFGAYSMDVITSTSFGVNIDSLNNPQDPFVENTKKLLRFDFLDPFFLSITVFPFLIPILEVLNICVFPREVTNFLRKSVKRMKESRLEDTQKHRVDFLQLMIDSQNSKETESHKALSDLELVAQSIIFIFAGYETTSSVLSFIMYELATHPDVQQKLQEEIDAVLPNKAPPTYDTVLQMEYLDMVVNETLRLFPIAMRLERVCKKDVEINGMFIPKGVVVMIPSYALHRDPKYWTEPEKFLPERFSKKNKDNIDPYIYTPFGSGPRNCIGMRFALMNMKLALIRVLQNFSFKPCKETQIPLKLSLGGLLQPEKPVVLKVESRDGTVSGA
Data set [9] can be described thus: as §1. In kind it is ADME, organism-based. The arrangement: dose 10 mg/kg, route oral. The settings on record: brain, read-out: Drug uptake. In a few lines: as §2
The nature of data set [10]: Drug level in blood of complete Freund's adjuvant-induced rat inflammatory pain model at 1 mg/kg, po administered after 23 hrs of adjuvant challenge measured after 1 hr. In kind it is ADME, organism-based. The arrangement: dose 1 mg/kg, route oral. The settings on record: read-out: Drug uptake. Summed up:
as §2

Data set [11] can be described thus: Ratio of drug level in brain to blood in complete Freund's adjuvant-induced rat inflammatory pain model at 1 mg/kg, po administered after 23 hrs of adjuvant challenge measured after 1 hr. The format is ADME, organism-based. Particulars: brain and blood. Also noted: dose 1 mg/kg, route oral. In a few lines: (§5)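 Rat CFA inflammatory pain model: oral dosing at 1, 3 or 10 mg/kg 23 h after intraplantar adjuvant; blood and brain sampled 1 h post-dose from the same animal; Br:Bl ratio is the mean from three animals.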

The nature of data set [12]: Drug level in blood of complete Freund's adjuvant-induced rat inflammatory pain model at 10 mg/kg, po administered after 23 hrs of adjuvant challenge measured after 1 hr. The format is ADME, organism-based. The arrangement: dose 10 mg/kg, route oral. Particulars: read-out: Drug uptake. Summed up:
as §2

The nature of data set [13]: Drug level in brain of complete Freund's adjuvant-induced rat inflammatory pain model at 3 mg/kg, po administered after 23 hrs of adjuvant challenge measured after 1 hr. The format is ADME, organism-based. Also noted: dose 3 mg/kg, route oral. The settings on record: read-out: Drug uptake. Summed up: as §2
Data set [14] in a line: Ratio of drug level in brain to blood in complete Freund's adjuvant-induced rat inflammatory pain model at 3 mg/kg, po administered after 23 hrs of adjuvant challenge measured after 1 hr. Particulars: brain and blood. Also noted: dose 3 mg/kg, route oral. The format is ADME, organism-based. In a few lines:
as §5

The test system of data set [15] is Rattus norvegicus. Briefly: […] activity against complete Freund's adjuvant induced inflammatory pain in po dosed rat assessed as reversal of hypersensitivity post-adjuvant challenge after 1 hr. In kind it is functional. In a few lines: as §3
The nature of data set [16]: Drug level in brain of complete Freund's adjuvant-induced rat inflammatory pain model at 1 mg/kg, po administered after 23 hrs of adjuvant challenge measured after 1 hr. The format is ADME, organism-based. The arrangement: dose 1 mg/kg, route oral. Particulars: read-out: Drug uptake. In a few lines:
as §2

In data set [17] the target is T3, Cytochrome P450 3A4. The data set can be described thus: Inhibition of human CYP3A4 using PPR substrate. In kind it is ADME.
Data set [18] is described as follows: Drug level in blood of complete Freund's adjuvant-induced rat inflammatory pain model at 3 mg/kg, po administered after 23 hrs of adjuvant challenge measured after 1 hr. In kind it is ADME, organism-based. The arrangement: dose 3 mg/kg, route oral. The settings on record: read-out: Drug uptake. In a few lines:
as §2

The nature of data set [19]: Ratio of drug level in brain to blood in complete Freund's adjuvant-induced rat inflammatory pain model at 10 mg/kg, po administered after 23 hrs of adjuvant challenge measured after 1 hr. In kind it is ADME, organism-based. Also noted: dose 10 mg/kg, route oral. Particulars: brain and blood. Summed up: as §5

Sequence of Cytochrome P450 2D6 (P10635 whole entry): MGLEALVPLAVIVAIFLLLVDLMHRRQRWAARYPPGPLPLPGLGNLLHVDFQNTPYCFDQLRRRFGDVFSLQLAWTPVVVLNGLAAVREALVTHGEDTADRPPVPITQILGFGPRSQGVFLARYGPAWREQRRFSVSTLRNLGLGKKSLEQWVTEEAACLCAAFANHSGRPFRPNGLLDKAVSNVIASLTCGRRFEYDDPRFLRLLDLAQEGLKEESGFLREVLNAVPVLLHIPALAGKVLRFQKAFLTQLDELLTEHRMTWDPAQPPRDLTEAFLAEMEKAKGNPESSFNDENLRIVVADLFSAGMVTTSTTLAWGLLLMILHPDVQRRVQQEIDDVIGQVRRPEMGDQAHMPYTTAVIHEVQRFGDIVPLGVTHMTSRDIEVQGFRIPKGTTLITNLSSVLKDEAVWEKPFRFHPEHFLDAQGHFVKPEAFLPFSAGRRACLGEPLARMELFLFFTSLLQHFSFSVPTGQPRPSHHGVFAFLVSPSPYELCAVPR

Turning to `O=C(O)c1cccc(Cc2cc(Cl)ccc2OCc2ccccc2F)n1`, the half-maximal inhibitory concentration (IC50) – broadly, the concentration that gives 50% inhibition – in data set [1] was 79.4 nM.

As to `Cc1cc(C(=O)[O-])nn1Cc1cc(Br)ccc1OCc1ccc(Cl)cc1Cl.[Na+]`, the Ratio in the data set with Brain is on record as less than 0.05. This compound showed an IC50 in [1] of 0.129 nM. Besides, the Activity in the data set on Rattus norvegicus [2] was 70%.

Compound `O=C(O)c1cccc(Cc2cc(Cl)ccc2OCc2ccc(Cl)cc2)n1` gave an IC50 in [1] of 39.8 nM.

With `O=C(O)c1cccc(Cc2cc(Cl)ccc2OCC2CCCC2)n1`, the IC50 in [1] was 31.6 nM.

For `O=C(O)c1cccc(Cc2cc(Cl)ccc2OCc2ccc(Cl)cc2Cl)n1`, the IC50 was more than 50000 nM at Cytochrome P450 2D6; 10 nM in data set [1]; 32000 nM against Cytochrome P450 1A2; more than 50000 nM against Cytochrome P450 2C19; 4800 nM against Cytochrome P450 2C9. The Ki (usually the equilibrium dissociation constant of an inhibitor or competing ligand from its target) in [3] is 25.1 nM. Further, the metabolised at 0.5 h in [4] and in data set [5] was less than 15% in each case. Further, in data set [6], the logD (in general, the decadic logarithm of the distribution of all forms, ionised or not, between an organic phase and buffer at a given pH) came out at 2.6.

In data set [1], `O=C(O)c1cccc(Cc2cc(Cl)ccc2OCC2CC2)n1` gave an IC50 of 200 nM.

`O=C(O)c1cccc(Cc2cc(Cl)ccc2OCc2c(F)cc(F)cc2F)n1` had a half-inhibitory concentration (IC50) in data set [1] of 79.4 nM.

As to `O=C(O)c1cccc(Cc2cc(Cl)ccc2OCC2CCCCC2)n1`, the IC50 in [1] is 100 nM.

In data set [1], `O=C(O)c1cccc(Cc2cc(Cl)ccc2OCc2ccc(F)cc2)n1` gave an IC50 of 100 nM.

As for `O=C(O)c1cccc(C2=C(c3cc(Cl)ccc3OCc3ccc(F)cc3F)CCC2)n1`, in data set [7], the fold change (FC) was more than 400.

Regarding `O=C([O-])c1cccc(Cc2cc(Cl)ccc2OCc2ccc(F)cc2Cl)n1.[Na+]`, the half-maximal inhibitory concentration (IC50) against Cytochrome P450 3A4 [8] is 35000 nM; against Cytochrome P450 2D6, more than 100000 nM; in [1], 12.6 nM; against Cytochrome P450 1A2, 61000 nM; at Cytochrome P450 3A4 [17] it was more than 100000 nM; against Cytochrome P450 2C19, 28000 nM. The midpoint of inhibition on Cytochrome P450 2C9, the IC50, lay at 15000 nM. Moreover, the concentration at 1 h was found to be 1120 nM in data set [9]; 346 nM in data set [10]; 3010 nM in [12]; 256 nM in [13]; 93 nM in [16]; 836 nM in data set [18]. Also, the Kp (in general, tissue or fluid exposure divided by exposure in the circulation) at 1 h in [11] was 0.31; in [14], 0.3; in data set [19], 0.31. Also, the Ki in data set [3] is 100 nM. Also, the ED50 (in general, the dose at which the effect has come halfway, by size or by number of responders) in the data set on Rattus norvegicus [15] was found to be 5.6 mg/kg. In data set [6], this compound had a logD of 2.

For the compound `O=C(O)c1cccc(Cc2cc(Cl)ccc2OCc2ccc(F)cc2F)n1`, the 50% inhibitory concentration (IC50) in [1] is 25.1 nM.

In data set [1], `O=C(O)c1cccc(Cc2cc(Cl)ccc2OCc2ccccc2Cl)n1` gave an IC50 of 39.8 nM.

Values taken from ChEMBL document CHEMBL1138602, “Discovery of sodium 6-[(5-chloro-2-{[(4-chloro-2-fluorophenyl)methyl]oxy}phenyl)methyl]-2-pyridinecarboxylate (GSK269984A) an EP(1) receptor antagonist for the treatment of inflammatory pain” (Bioorg Med Chem Lett, 2009).
